ChEMBL document CHEMBL2029267, “Rapid assembly of a library of lipophilic iminosugars via the thiol-ene reaction yields promising pharmacological chaperones for the treatment of Gaucher disease” (J Med Chem, 2012)
Where a chain is given by its changes, count along the chain named. The source made the active and inactive calls. No cut-off for these calls is given here.

How the values were obtained:
[1] = Cytotoxicity against gaucher patient fibroblast assessed as decrease in cell viability at 100 uM after 5 days by alamar blue assay; assay type: cell-based; conditions: human, 120 h
Outline: (§1)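 Viability of GD patient fibroblasts grown with compound at 10, 33 and 100 μM was read by a resazurin-based spectrophotometric assay.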

[2] = species: Homo sapiens; experiment: Activation of intracellular glucocerebrosidase p.L444P mutant in gaucher patient fibroblast using 4-methylumbelliferyl beta-D-glucopyranoside as substrate assessed as concentration at which 50% of maximum increase in activity
[3] = species: Homo sapiens; experiment: Activation of intracellular glucocerebrosidase p.L444P mutant in gaucher patient fibroblast using 4-methylumbelliferyl beta-D-glucopyranoside as substrate relative to control
[4] = test system: T1, Lysosomal acid glucosylceramidase (Homo sapiens), P04062 [N409S]; experiment: Activation of intracellular glucocerebrosidase p.N370S mutant in gaucher patient fibroblast using 4-methylumbelliferyl beta-D-glucopyranoside as substrate relative to control
T1 sequence (whole entry): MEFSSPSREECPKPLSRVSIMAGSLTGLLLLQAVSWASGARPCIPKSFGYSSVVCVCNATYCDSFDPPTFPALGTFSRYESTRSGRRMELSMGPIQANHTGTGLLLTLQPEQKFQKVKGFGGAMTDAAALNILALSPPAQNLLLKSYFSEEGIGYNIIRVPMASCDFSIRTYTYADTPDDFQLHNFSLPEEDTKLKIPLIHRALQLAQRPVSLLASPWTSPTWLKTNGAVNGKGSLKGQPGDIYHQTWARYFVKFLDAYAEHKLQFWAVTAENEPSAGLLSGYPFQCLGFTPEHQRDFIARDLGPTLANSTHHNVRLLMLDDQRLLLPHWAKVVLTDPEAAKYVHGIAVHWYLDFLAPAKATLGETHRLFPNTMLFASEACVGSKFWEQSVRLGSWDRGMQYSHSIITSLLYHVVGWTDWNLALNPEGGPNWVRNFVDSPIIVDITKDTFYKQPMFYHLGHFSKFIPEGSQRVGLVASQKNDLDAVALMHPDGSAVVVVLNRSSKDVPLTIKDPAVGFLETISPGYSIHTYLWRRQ

[5] = species: Homo sapiens; experiment: Inhibition of human lysosomal alpha-galactosidase using 4-methylumbelliferyl alpha-D-galactopyranoside as substrate at 200 uM by fluorimetric analysis
Outline: (§2)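 Enzyme source was a lysosomal-enzyme-enriched ConA-bound human placental fraction, run in 100 mM citrate–phosphate pH 4.5 with 0.025% human serum albumin at 37 °C. Compound was tested at 200 μM in triplicate. An equal volume of 4-MU substrate was added: α-Glc 3.0 mM (α-glucosidase), α-Gal 1.0 mM (α-galactosidase), β-Gal 0.5 mM (β-galactosidase). Reactions were stopped with 4-fold excess 100 mM aminomethylpropanol and fluorescence read at 365/460 nm.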

[6] = test system: T1, Lysosomal acid glucosylceramidase (Homo sapiens), P04062 [N409S]; experiment: Activation of intracellular glucocerebrosidase p.N370S mutant in gaucher patient fibroblast using 4-methylumbelliferyl beta-D-glucopyranoside as substrate assessed as concentration at which 50% of maximum increase in activity
[7] = target: Lysosomal alpha-glucosidase (Homo sapiens) (UniProt P10253); experiment: Inhibition of human lysosomal alpha-glucosidase using 4-methylumbelliferyl alpha-D-glucopyranoside as substrate at 200 uM by fluorimetric analysis; outline: as §2
[8] = target: T2, Beta-galactosidase (Homo sapiens) (UniProt P16278); experiment: Inhibition of human lysosomal beta-galactosidase using 4-methylumbelliferyl beta-Dgalactopyranoside as substrate at 200 uM by fluorimetric analysis; outline: as §2
T2 sequence (whole entry): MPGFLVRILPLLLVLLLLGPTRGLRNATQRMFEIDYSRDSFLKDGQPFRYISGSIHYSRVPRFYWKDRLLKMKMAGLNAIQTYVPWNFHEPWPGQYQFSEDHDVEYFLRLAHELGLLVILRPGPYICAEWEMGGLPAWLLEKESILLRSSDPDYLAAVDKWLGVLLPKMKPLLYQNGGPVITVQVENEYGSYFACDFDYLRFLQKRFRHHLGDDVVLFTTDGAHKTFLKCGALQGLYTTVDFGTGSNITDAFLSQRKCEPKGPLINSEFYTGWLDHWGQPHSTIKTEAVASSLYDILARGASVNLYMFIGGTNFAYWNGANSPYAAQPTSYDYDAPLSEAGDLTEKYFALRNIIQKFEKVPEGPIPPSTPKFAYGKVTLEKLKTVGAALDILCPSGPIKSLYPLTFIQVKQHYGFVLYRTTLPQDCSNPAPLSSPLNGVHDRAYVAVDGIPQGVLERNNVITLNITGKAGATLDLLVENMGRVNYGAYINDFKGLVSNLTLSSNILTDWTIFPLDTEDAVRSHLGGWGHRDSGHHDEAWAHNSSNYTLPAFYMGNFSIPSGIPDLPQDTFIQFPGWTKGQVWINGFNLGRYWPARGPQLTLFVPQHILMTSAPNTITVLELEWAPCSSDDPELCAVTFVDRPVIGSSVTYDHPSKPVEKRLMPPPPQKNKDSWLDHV

[9] = target: T3, Lysosomal acid glucosylceramidase (Homo sapiens) (UniProt P04062); experiment: Thermal denaturation of human glucocerebrosidase by differential scanning fluorimetry assessed as change in melting temperature at 100 uM and pH 7
T3 sequence (whole entry): T1 sequence (whole entry) with S409N

[10] = target: T4, Lysosomal acid glucosylceramidase (Homo sapiens, UniProt P04062); experiment: Competitive inhibition of wild type human glucocerebrosidase using 4-methylumbelliferyl beta-D-glucopyranoside as substrate after 15 mins by Dixon and Line-Weaver Burk plot analysis […]
T4 sequence (P04062 whole entry): T1 sequence (whole entry) with S409N

[11] = species: Homo sapiens; experiment: Activation of beta-N-acetyl hexosaminidase in gaucher patient fibroblast using 4-methylumbelliferyl N-acetyl-beta-D-glucosaminide as substrate
Outline: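 Patient fibroblasts (GD, homozygous mutant GBA) grown in α-MEM with 10% FCS at 37 °C, CO2, with compound for 5 days. Lysates prepared in pH 5.5 citrate–phosphate with Triton X-100 and taurocholate. Lysosomal β-N-acetyl hexosaminidase activity read with fluorogenic 4-MU N-acetyl-β-D-glucosaminide at each compound concentration.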

[12] = Cytotoxicity against gaucher patient fibroblast assessed as decrease in cell viability at 10 uM after 5 days by alamar blue assay; assay type: cell-based; conditions: human, 120 h; outline: as §1
[13] = target: T5, Cytosolic beta-glucosidase (Homo sapiens, UniProt Q9H227); experiment: Inhibition of human cytosolic beta-glucosidase using 4-methylumbelliferyl beta-D-glucopyranoside as substrate after 15 mins by fluorimetric analysis
T5 sequence (Q9H227 whole entry): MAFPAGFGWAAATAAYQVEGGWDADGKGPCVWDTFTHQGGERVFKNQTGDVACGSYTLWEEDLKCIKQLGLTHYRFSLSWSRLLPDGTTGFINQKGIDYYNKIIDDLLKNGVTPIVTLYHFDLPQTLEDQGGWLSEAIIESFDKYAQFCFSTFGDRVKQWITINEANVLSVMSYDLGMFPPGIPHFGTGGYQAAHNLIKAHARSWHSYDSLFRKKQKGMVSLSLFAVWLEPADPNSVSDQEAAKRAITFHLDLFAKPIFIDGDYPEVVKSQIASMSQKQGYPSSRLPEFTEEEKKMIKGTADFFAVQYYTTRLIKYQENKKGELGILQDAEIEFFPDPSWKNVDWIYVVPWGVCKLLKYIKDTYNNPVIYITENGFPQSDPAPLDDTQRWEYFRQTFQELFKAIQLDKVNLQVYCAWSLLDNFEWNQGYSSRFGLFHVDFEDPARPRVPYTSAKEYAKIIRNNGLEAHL
Outline: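 Purified human cytosolic neutral β-glucosidase was preincubated 15 min at room temperature with a 3-fold compound dilution series. An equal volume of 10 mM 4-MU β-D-glucoside in 100 mM citrate–phosphate pH 7.0 was added, then incubated 30 min at 37 °C. The reaction was stopped with 4-fold excess 100 mM 2-amino-2-methylpropanol and read at ex 365/em 460 nm. IC50 came from nonlinear fitting.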

With CCCCCCSCC[C@H]1NC[C@@H](O)[C@H](O)[C@H]1O.Cl the Activity [1] was “Toxic”, the Activity [2] was 0.6 nM and the fold change (FC) [3] was 1.3. For the same compound, the fold change (FC) [4] was 2.1, the inhibition [5] was “inactive” and the Activity [6] was 2.7 nM. The inhibition [7] was “inactive”, the inhibition [8] was “inactive” and the deltaTm [9] was 15 K. It also gave a Ki [10] of 1.8 nM.

In the case of CCCCCCCCSCC[C@H]1NC[C@@H](O)[C@H](O)[C@H]1O.Cl, the Activity [2] is reported as 0.6 nM, the inhibition [11] is reported as “Active” and the Activity [12] is reported as “Toxic”. For the same compound, the IC50 [13] was 2000 nM, the fold change (FC) [3] was 1.2 and the fold change (FC) [4] was 1.6. For the same compound, the inhibition [5] was “inactive”, the Activity [6] was 1 nM and the inhibition [7] was “inactive”. For the same compound, the inhibition [8] was “inactive”, the deltaTm [9] was 20 K and the Ki [10] was 0.4 nM.
